# L929 necroptosis = blocks zVAD induced death of L929 cells; L929 zVAD necroptosis rescue, ATP luminescence, 24 h; with zVAD 60 µM; viability rescue, % at 10 µM; 0.38% of 220,000 active;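 active = activation, scaled between plate controls, above about 75%, limit read from the data; inactive = activation under that limit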;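 also: 0% = zVAD with DMSO and 100% = DMSO alone without zVAD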
# Lipid droplet = modulators of hepatic lipid droplet formation | AID 1656 | AML12 mouse hepatocytes, oleate lipid droplets, BODIPY imaging | 0.4% of 240,000 active | inhibition, % at 6.5 µM;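 active = lipid droplet intensity inhibited by at least 50%, with more than 500 cells counted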
#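 Assay system: AML12 mouse liver cells | Compound: 6.5 µM single-point dosing | Schedule: Overnight exposure | Technique: Fluorescence imaging, 20x objective, two fields per well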
# TNF necrop inh = inhibitors of TNF-alpha induced necroptosis in Jurkat FADD-/- cells. Jurkat FADD-/- TNF necroptosis rescue, ATP luminescence, 24 h; 0 = TNF only, 100 = no-TNF cells. activation (protection from cell death), % at 10 µM. 0.068% of 220,000 active. AID 463075;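 active = activation, meaning protection from cell death, of at least 50% relative to plate controls; inactive = activation below 50%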;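 also: necroptosis triggered by 40 ng/mL TNF-alpha added together with compound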
# Arbovirus inh = arbovirus infection inhibition; arbovirus infection cell-based antiviral screen; inhibition, % at 10 µM; 0.37% of 200,000 active; in the data active = inhibition above about 30%
# Pf gametocyte = P. falciparum stage V gametocyte viability inhibition. P. falciparum stage V gametocytes, ATP luminescence, 24 h. inhibition, % at 10.9 µM. 0.065% of 150,000 active;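 active = inhibition above the mean plus 3 SD of compounds within the control limits, set per campaign, cut at about 38% in these data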;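 also: 0% = DMSO wells and 100% = medium only without gametocytes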
# The depositor's hits bear a star; nt = not tested or not shown. Only some compounds are listed: those with a hit (about 0.91% of all), similar ones and a draw of the others.
SMILES,L929 necroptosis,Lipid droplet,TNF necrop inh,Arbovirus inh,Pf gametocyte
CCCc1cc(=O)[nH]c(SCC(=O)N2CCN(S(=O)(=O)c3ccc4ccccc4c3)CC2)n1,1,0,1,-4,64*
O=C(Nc1ccccc1N1CCN(c2ccccc2)CC1)c1ccccc1,2,-26,0,5,16
CCc1nnc(NS(=O)(=O)c2ccc(NC(=O)COc3ccc4ccccc4c3)cc2)s1,2,6,2,42*,3
CC(C)C(=O)NC(=S)Nc1ccccc1C(=O)NC1CCCCC1,nt,-25,4,1,52*
CCOc1ccc(/C=N/NC(=O)c2nnn(-c3nonc3N)c2-c2cccs2)cc1,nt,-11,nt,nt,nt
O=C(NCCN1C(=O)S/C(=C/c2cccnc2)C1=O)C1CC(=O)N(Cc2ccccc2)C1 (configuration not stated),0,-23,2,30*,4
COc1ccc(CN(C(=O)c2oc3cc(C)c(C)cc3c2C)C2CCS(=O)(=O)C2)cc1OC (configuration not stated),nt,-8,nt,nt,nt
COc1ccc(Cn2c(=O)[nH]c3cc(C(=O)NCCCN4CCCCCC4)ccc3c2=O)cc1,2,0,-1,17,14
CN(C)S(=O)(=O)Nc1cccc(NC(=O)CC23CC4CC(CC(C4)C2)C3)c1,nt,0,nt,nt,nt
Fc1ccc(N/N=C/c2ccc(N3CCOCC3)cc2)c(F)c1,-2,7,-1,-27,-21
Cc1nnc2sc(SCc3cccc(Cl)c3)nn2c1=O,1,0,-1,31*,-20
CCOc1ccc(NC(=O)CCNS(=O)(=O)c2ccc3c(c2)CC(C)N3C(C)=O)cc1 (configuration not stated),nt,13,nt,nt,nt
O=S(=O)(Cc1ccccc1)N1CCN(Cc2ccc(F)cc2Cl)CC1,nt,-34,nt,nt,nt
COc1ccc(C(=NNc2ccccc2C(=O)O)c2ccc(OC)cc2)cc1,3,9,1,-5,53*
Cc1cccc(C)c1Nc1nnc(SC/C(O)=C(\C#N)c2nc3ccccc3[nH]2)s1,nt,-5,3,30*,5
CC(=O)Oc1ccc(C23CC4CC(CC(C4)C2)C3)cc1C(=O)O,nt,-12,nt,nt,nt
CC(=O)Nc1ccc(C(O)(C(F)(F)F)C(F)(F)F)cc1,6,0,0,8,-2
CCNC(=O)CN(c1ccc(CC)cc1)S(C)(=O)=O,1,nt,0,46*,13
CCn1c(=O)n(CC)c2cc(S(=O)(=O)Nc3ccccc3C)c(C)cc21,0,40,-3,2,nt
COc1ccc(S(=O)(=O)CCC(=O)NCCc2ccc(S(N)(=O)=O)cc2)cc1,1,1,2,2,nt
COc1ccccc1C(=O)NCC1CCN(c2ccc(S(=O)(=O)N3CCOCC3)cc2)CC1,0,12,-1,45*,nt
Cc1ccc(/C=C/C(=O)NC(=S)Nc2ccc(S(=O)(=O)Nc3cc(C)on3)cc2)cc1,nt,14,nt,nt,nt
O=c1c(-c2ccccc2)c[nH]n1-c1cccc([N+](=O)[O-])c1,0,-1,-1,35*,nt
CC1CCN(S(=O)(=O)c2ccc(N=NC3=C(O)CC(C)(C)CC3=O)cc2)CC1,0,0,2,-9,44*
COCC(C)NC(=O)CSc1nc2ccccc2c(=O)n1CCc1ccc(S(N)(=O)=O)cc1 (configuration not stated),nt,1,nt,nt,nt
SMILES,L929 necroptosis,Lipid droplet,TNF necrop inh,Arbovirus inh,Pf gametocyte
OC(c1ccccc1)C1CN(Cc2ccccc2)CCC1(O)c1ccccc1 (configuration not stated),0,-4,2,33*,13
CC(C)Cc1nn2c(N)c(/C=C3\C=Nc4ccccc43)c(=O)nc2s1,1,12,1,37*,25
Cc1cnc(NC(=O)c2ccc(-c3nc4ccccc4s3)o2)s1,15,nt,-3,51*,nt
CCOc1cccc2cc(C(=O)NCc3ccc(Cl)cc3)c(=N)oc12,nt,3,nt,nt,nt
c1ccc(-c2nc(C3CCCCC3)no2)cc1,0,15,0,-3,nt
CC(OC(=O)CNC(=O)c1ccc2ccccc2c1)C(=O)NC1CCCCC1C (configuration not stated),nt,0,nt,nt,nt
